Variants at the floor of the assay were thinned out.
B1: tRNA (parent)
chain: GUUCCGUUGGCGUAAUGGUAACGCGUCUCCCUCCUAAGGAGAAGACUGCGGGUUCGAGUCCCGUACGGAACG

Variants of: B1
Assay: yeast fitness relative to wild type (ratio to wild type); higher = fitter; tRNA-Arg(CCU), competitive growth, 37 C, YPD
Method in brief: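 Variants of the tRNA-Arg(CCU) gene were chemically synthesised with a 3% per-site mutation rate across 69 sites and placed at the native genomic locus in Saccharomyces cerevisiae. Six parallel replicates of the pooled strains were competed in YPD at 37°C for 24 hours, and gene amplicons from the start and end populations were read by 100-nucleotide paired-end sequencing. Darwinian fitness relative to wild type was derived from changes in genotype frequencies. Genotypes required ≥ 100 starting reads, and estimates < 0.5 were set to 0.5.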

Variant | yeast fitness
GUUCCGUUGGGGUAAUGGUAACGCGUUUCCCUCCUAAGGAGAAGACUGCGGGUUCAGGUCCCGUACGGAACG [C11G C27U G56A A57G] | ≤ 0.5
GUUCCGUUGGGGUAAUGGUAACGCGUUUCCCUCCUAAGGAGAAGACUGCGGGUUCGAGUCCCGUACGGAACG [C11G C27U] | 0.706
GUUCCGUUGGGGUAAUGGUAACGCGUAUCCCUCCUAAGGAGAAGACUGCGGGUUCGAGUCCCGUACGGAACG [C11G C27A] | 0.715
GUUCCGUUGGGGUAAUGGUAACGAGUCGCCCUCCUAAGGAGAAGACUGCGGGUUCGAGUCCCAUACGGAACG [C11G C24A U28G G63A] | 0.586
GUUCCGUUGGGGUAAUGGUAACGCGUAUCCCUCCUAAGGAGAAGAGUGCAGGUUCGAGUCUCGUACGGAACG [C11G C27A C46G G50A C61U] | ≤ 0.5
GUUCCGUUGGGGUAAUGGUAACGCGUCUCCCUCCUAAGGAGAAGACUGCGGGUUCGAGUCCCGUACGGCUCG [C11G A69C A70U] | 0.684
GUUCCGUUGGGGUAAUGGUAACGUGUCUCCCUCCUAAGGAGUUGACUGCGGGUUCGAGUCCCGUAUGGAACG [C11G C24U A42U A43U C66U] | ≤ 0.5
GUUCCGUUGGGGUAAUGGUAACGGGUGUCCCUCCUAAGGAGAAGACUCCGGGUUCGAGUCCCGUACGGAACG [C11G C24G C27G G48C] | ≤ 0.5
GUUCCGUUGGGGUAAUGGUAACGGGUCUCCCUCCUAAGGAGAAGACUGCGGGUUUGAGUCCCGUUCGGAACG [C11G C24G C55U A65U] | ≤ 0.5
GUUCCGUUGGGGUAAUGGUAACGUGUCUCCCUCCUAAGGAGAAGACUCCGGGUUCGAGUCCCGUACGGAACG [C11G C24U G48C] | 0.541
GUUCCGUUGGGGUAAUGGUAAUGCGUCUCCCUCCUAAGGCGAAGAUUGCGGGUUCGAGUACCGUACGGAACG [C11G C22U A40C C46U C60A] | ≤ 0.5
GUUCCGUUGGGGUAAUGGUAACGCGUGUCCAUCCUAAGGAGAAGACUGCGGGUUCGAGUGCCGUACGGAACG [C11G C27G C31A C60G] | ≤ 0.5
GUUCCGUUGGGGUAAUGGUAAAGCGUCUCCAUCCUAAGGGGAAGACUGCGGGUUCGAGUCCCGUACGGAACG [C11G C22A C31A A40G] | ≤ 0.5
GUUCCGUUGGGGUAAUGGUAACGCGUUUCCCUGCUAAGGAGAAGACUGCGGGUUCGAGUCCCGUCCGGAACG [C11G C27U C33G A65C] | ≤ 0.5
GUUCCGUUGGGGUAAUGGUAAUGCGUCUCCCUCCUAAGGAGAAGACUGCGGGUUCGAGUCCCCUACGGAACG [C11G C22U G63C] | ≤ 0.5
GUUCCGUUGGGGUAAUGGUAAUGCGUCUCACUCCUAAGGAGAAGACUGCGGGUUCGAGUCCCGUACGGAACG [C11G C22U C30A] | ≤ 0.5
GUUCCGUUGGGGUAAUGGUAACGCGUCUCCCUCCUAAGGAGAAGACUGCGGGUUCGAGUCCCGUUCGGAACG [C11G A65U] | 0.656
GUUCCGUUGGGGUAAUGGUAACGCGUCUCCCUCCUAAGGAGAAGACUGCGGGUUCGAGUCCCGUGCGGAACG [C11G A65G] | 0.696
GUUCCGUUGGGGUAAUGGUAACGCGUCUCCCUCCUAAGGAGAAGACUGCGGGUUCGAGUCCCGUCCGGAACG [C11G A65C] | 0.594

Variant | yeast fitness
GUUCCGUUGGGGUAAUGGUAACGCGUUUCCCUCCUAUGGAGAAAACUGCGGGUUCGAGUCCAGUACGGAACG [C11G C27U A37U G44A C62A] | 0.511
GUUCCGUUGGGGUAAUGGUAACGCGUGUCCCUCCUAAGGAGAAGACUGCGGGUUAGAGUCCCGUACGGAACG [C11G C27G C55A] | ≤ 0.5
GUUCCGUUGGGGUAAUGGUAACGUGUCUCCCUCCUAAGGAGAAGACUGAGGGUUCGAGUCCCGUACGGAACG [C11G C24U C49A] | 0.547
GUUCCGUUGGGGUAAUGGUAACGUGUCCCCCUCCUAAGGAGAAGACUGCGGGUUCGAGUCCAGUACGGAACG [C11G C24U U28C C62A] | ≤ 0.5
GUUCCGUUGGGGUAAUGGUAACGCGUAUCCCUCCUAAAGAGAAGACUGCGGGUUCGAGUCCCGUCCGGAACG [C11G C27A G38A A65C] | 0.557
GUUCCGUUGGGGUAAUGGUAACGUGUCUCCCUCGUAAGGAGAAGACUGCGGGUUCGAGUCCCGUACGGAACG [C11G C24U C34G] | ≤ 0.5
GUUCCGUUGGGGUAAUGGUAACGCGUUUCCCUCCUAAGGAGACGACUGCGGGUUCGAGUCCCGUGCGGAACG [C11G C27U A43C A65G] | ≤ 0.5
GUUCCGUUGGGGUAAUGGUAACGUGUCUCCCUCCUAAGGAGAAGACUGCGGGUUCGAGUCCCGUACGGCACG [C11G C24U A69C] | ≤ 0.5
GUUCCGUUGGGGUAAUGGUAACGCGUCUCCCUCCUAAGGAGAAGACUGCGGGUUCGAGUCCCGUACGGGACG [C11G A69G] | 0.652
GUUCCGUUGGGGUAAUGGUAACGCGUCUCCCUCCUAAGGAGAAGACUGCGGGUUCGAGUCCCGUACGGCACG [C11G A69C] | 0.683
GUUCCGUUGGGGUAAUGGUAACGCGUCUCCCUCCUAAGGAGAAGACUGCGGGUUCGAGUCCCGUACGGUACG [C11G A69U] | 0.608
GUUCCGUUGGGGUAAUGGUAAAGCGUCUCCUUCCUAAGGAGGAGACUGCGGGUUCGAGUCCCGUAUGGAACG [C11G C22A C31U A42G C66U] | ≤ 0.5
GUUCCGUUGGGGUAAUGGUAACGCGUCUCCCUCCUAAGGAGAAGACUGCGGGUUCGAGUCCCGUACGGAUCG [C11G A70U] | 0.655
GUUCCGUUGGGGUAAUGGUAACGCGUCUCCCUCCUAAGGAGAAGACUGCGGGUUCGAGUCCCGUACGGAGCG [C11G A70G] | 0.581
GUUCCGUUGGGGUAAUGGUAAGGUGUCUCCCUCCUAAGGAGAAGACUGCCGGUUCGAGUCCCGUACGGAACG [C11G C22G C24U G50C] | ≤ 0.5
GUUCCGUUGGGGUAAUGGUAAGGCGUCUCCCUCCUAGGGAGAAGACUGCGGGUUCGAGUACCGUACGGAGCG [C11G C22G A37G C60A A70G] | ≤ 0.5
GUUCCGUUGGGGUAAUGGUAACGAGUCGCCCUCCUAAGGAGAAGACUGCGGGUUCGAGUCCCGUACGGAACG [C11G C24A U28G] | ≤ 0.5
GUUCCGUUGGGGUAAUGGUAACGCGUUUCCCUUCUAAGGAGAAGACUGCGGGUUCGAGUCCGGUACGGAACG [C11G C27U C33U C62G] | ≤ 0.5

Reference: the RNAGym collection of RNA variant scans (doi:10.1126/science.aae0568)
